Screening data deposited in PubChem by several laboratories.
Compounds with a hit are over-represented: about 2.1% of the library has one in this group of screens.
LMPTP block = LMPTP phosphatase inhibitors, primary screen, biochemical, fluorescence intensity, uHTS; Low molecular weight phosphotyrosine protein phosphatase (Homo sapiens), P24666; recombinant LMPTP-A, OMFP fluorogenic substrate; inhibition, % at 20 µM; 360,000 compounds, 0.22% hits;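 active = compounds that cut the enzyme signal by at least half of the control window in the single-dose screen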;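 also: plate controls were DMSO wells with enzyme plus substrate for no effect and substrate without enzyme for full effect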
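Assay system: LMPTP-A phosphatase enzyme | Input: 0.625 nM enzyme | Also added: Fluorogenic phosphatase substrate OMFP at 400 µM final | Compound dosing: One test concentration per compound, 20 µM, with 3% DMSO overall | Schedule: 50 min enzyme reaction at room temperature, protected from light | Signal: Fluorescence intensity | Benchmarks: no-enzyme and uninhibited controls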
Scp-1 inhibitor = Scp-1 phosphatase inhibitors, primary screen, biochemical, colorimetric, uHTS; Carboxy-terminal domain RNA polymerase II polypeptide A small phosphatase 1 (Homo …; inhibition, % at 20 µM; Recombinant Scp1, phosphopeptide, malachite green phosphate absorbance; 340,000 compounds, 0.88% hits;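 active = inhibition above about 50% at 20 µM, limit read from the data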;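 also: plate controls were DMSO wells with enzyme for no effect and wells lacking enzyme for full effect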
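Test system: SCP-1 catalytic domain; Buffer or medium: Acidic Tris acetate buffer with magnesium and detergent; Also added: Phosphorylated 17-residue peptide substrate; Compound: single 20 µM dose, 1% DMSO; Schedule: enzyme reaction 45 min at room temperature, colour 5 min, stabilisation 30 min; Signal: Phosphate-binding colour reagent, absorbance read at 630 nm.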
SUMO1 PPI mod = modulators of SUMO1 protein-protein interactions, primary screen, biochemical, uHTS. 360,000 compounds, 0.33% hits. inhibition, % at 20 µM. AID 602429, 2012. SUMO1 binding to a labelled peptide, TR-FRET, 1 h. Small ubiquitin-related modifier 1 (Homo sapiens), P63165; in the data active = inhibition above about 37%
STEP inh = STEP phosphatase inhibitors, primary screen, biochemical, fluorescence intensity, uHTS; recombinant STEP, OMFP fluorogenic substrate; AID 588621, 2011; Tyrosine-protein phosphatase non-receptor type 5 (Homo sapiens), P54829; 360,000 compounds, 0.25% hits; inhibition, % at 20 µM;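 active = inhibition at 20 µM, scaled per plate between control wells, above about 37%, limit read from the data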;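 also: 0% = DMSO with enzyme and substrate and 100% = substrate only without enzyme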
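Test system: STEP tyrosine phosphatase / Reagent: OMFP at 25 µM / Doses: 20 µM, 1% DMSO / Read-out: percent inhibition scaled to no-enzyme and uninhibited-enzyme controls, plate-pattern corrected / Detection: FITC-channel fluorescence of OMFP product / Medium: Bis-Tris buffer pH 6.0, 2.5 mM DTT, 0.005% Tween 20 / Schedule: 20 min at room temperature, dark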
GRK2 inh = compounds blocking aptamer binding on GRK2 – biochemical, human GRK2, bead flow cytometry, HTS, primary screen; Beta-adrenergic receptor kinase 1 (Homo sapiens), P25098; 330,000 compounds, 0.59% hits; inhibition of aptamer binding, % at 10 µM; FAM-aptamer displacement from GRK2; AID 488847, 2010;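 active = inhibition of aptamer binding above 40%, roughly 3 SD of noise, on plates passing a quality check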;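 also: median bead fluorescence of bound FAM aptamer so fluorescent compounds give negative values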
Target sequence (P25098 whole entry, looked up): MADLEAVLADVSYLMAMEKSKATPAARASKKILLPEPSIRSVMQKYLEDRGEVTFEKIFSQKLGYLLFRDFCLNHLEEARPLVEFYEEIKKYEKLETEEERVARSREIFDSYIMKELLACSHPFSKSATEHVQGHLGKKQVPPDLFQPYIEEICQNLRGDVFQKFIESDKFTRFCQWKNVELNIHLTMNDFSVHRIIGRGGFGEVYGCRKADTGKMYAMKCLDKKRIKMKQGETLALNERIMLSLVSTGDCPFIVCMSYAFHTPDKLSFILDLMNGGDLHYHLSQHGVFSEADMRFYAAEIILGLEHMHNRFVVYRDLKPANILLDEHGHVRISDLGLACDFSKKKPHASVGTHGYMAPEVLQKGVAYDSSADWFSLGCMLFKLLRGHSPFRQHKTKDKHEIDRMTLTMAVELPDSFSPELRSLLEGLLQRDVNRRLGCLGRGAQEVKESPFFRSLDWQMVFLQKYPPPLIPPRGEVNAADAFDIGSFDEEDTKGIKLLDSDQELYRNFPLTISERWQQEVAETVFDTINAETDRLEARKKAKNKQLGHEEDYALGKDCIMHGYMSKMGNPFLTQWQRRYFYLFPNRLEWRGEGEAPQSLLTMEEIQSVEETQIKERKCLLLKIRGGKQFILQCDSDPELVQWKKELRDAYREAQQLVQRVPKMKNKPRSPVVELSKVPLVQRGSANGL
DNMT1 inh = human DNMT1 methyltransferase inhibitors, primary screen, biochemical, molecular beacon, fluorescence, HinP1I cleavage, uHTS | 360,000 compounds, 0.83% hits | inhibition (reported as % activation of signal), % at 10 µM | DNA (cytosine-5)-methyltransferase 1 (Homo sapiens), P26358; in the data active = inhibition above about 50%
Starred values were filed as active, the others as inactive; x = no result given.

SMILES	LMPTP block	Scp-1 inhibitor	SUMO1 PPI mod	STEP inh	GRK2 inh	DNMT1 inh
CCN1C(=O)/C(=C\c2ccc(-c3ccc([N+](=O)[O-])cc3OC)o2)SC1=Nc1cccc(C(=O)O)c1	8.3	-8.8	54.2*	3.8	x	-18.8
CCOC(=O)C1=CNS(=O)(=O)NC1c1ccc(Br)cc1F (stereo not given)	-1.8	3.9	2.3	-3.6	3.0	2.0
c1ccc(-c2csc(N3CCCCCC3)n2)cc1	3.9	0.2	-0.6	0.6	1.0	0.3
COc1ccc(CCNC(=O)CCNC(=O)c2ccc(Br)cc2)cc1OC	-2.0	-0.8	3.8	1.2	1.0	4.0
C/C(=N\Nc1cc(C)nc(-c2ccccc2)n1)c1cccc([N+](=O)[O-])c1	2.1	-0.7	48.3*	-2.1	0.0	9.8
C[C@H](CO)N1C[C@H](C)[C@@H](CN(C)C(=O)c2ccccn2)Oc2cc(Br)ccc2S1(=O)=O	-1.9	x	1.2	-0.9	x	4.9
Cc1cccc(C)c1-n1nnnc1C1(C)CCC(=O)N1CCCN1CCOCC1 (stereo not given)	-0.9	x	5.6	x	x	x
CC1Sc2ccc(S(=O)(=O)CCC(=O)N3CCCC3)cc2NC1=O (stereo not given)	-1.2	-5.2	4.2	-1.4	0.0	2.9
COC(=O)[C@@]12C[C@@H](CC(=O)NCc3cccc4ccccc34)C(=O)N(Cc3ccc4c(c3)OCO4)C1=CCC(C)(C)C2	2.6	x	-4.9	x	x	x
Oc1cccc(C=Nc2cccc3ccccc23)c1O	25.1	-7.0	67.5*	6.4	0.0	-8.6
CC1(C)CC[C@]2(C(=O)n3ccnc3)CC[C@]3(C)[C@H](C(=O)C=C4[C@@]5(C)C=C(C#N)C(=O)C(C)(C)[C@@H]5CC[C@]43C)[C@@H]2C1	-2.0	14.6	43.7*	1.9	x	60.2*
CCN=C1S/C(=C/c2ccc(-c3ccc(Cl)cc3C(=O)O)o2)C(=O)N1CC	0.3	4.2	-1.9	3.8	3.0	10.7
Cc1noc(C)c1NC(=O)N(C)C[C@H]1Oc2ccc(NC(=O)c3ccncc3)cc2C(=O)N([C@H](C)CO)C[C@@H]1C	-3.2	67.7*	2.9	-4.2	2.0	8.9
COc1ccc(C(=O)Nc2nnc(CC(=O)N/N=C/c3ccc(O)cc3O)s2)cc1	12.6	x	78.6*	9.7	0.0	23.2
NC(=O)CC(NC(=O)c1ccc(Br)cc1)c1ccc(N2CCN(c3ccccn3)CC2)c([N+](=O)[O-])c1 (stereo not given)	0.0	-2.3	-13.3	2.4	0.0	-3.3
O=C(Nc1sc2c(c1C(=O)O)CCCCC2)c1ccccc1	-0.8	-5.5	2.4	3.8	1.0	-2.0
NC(=NCc1ccccc1)NN=Cc1ccnc2ccccc12	9.5	x	-25.4	5.1	x	8.6
COc1ccc2c3c(cccc13)C(=O)N(O)C2=O	-0.3	30.4	2.5	0.5	4.0	2.5
Nc1[nH]nc2nc3ccccc3cc12	-1.3	-17.2	-16.1	-6.9	4.0	0.6
COCCNc1ccc(S(=O)(=O)N2CCCC2)cn1	0.3	-0.9	-1.3	-1.2	2.0	6.3
O=C1C(=Cc2cn(-c3ccccc3)nc2-c2ccc(OCc3ccccc3F)cc2)SC(=S)N1CCS(=O)(=O)O	88.7*	x	88.1*	7.3	x	37.4
Cc1cccc(C)c1OCC(=O)N/N=C/c1ccncc1	-1.8	6.4	-4.5	-3.3	42.0*	0.0
O=C(O)C1Nc2c(C(=O)N3CCOCC3)cccc2C2C=CCC12 (stereo not given)	-1.6	50.6*	28.7	9.7	38.0	107.0*
CC(NCC(O)COCc1ccc(Cl)cc1)c1ccccc1 (stereo not given)	-2.3	-12.8	64.7*	-3.2	0.0	3.0
COc1ccc(Nc2nc(NCc3cccs3)nc3ccsc23)cc1OC	56.3*	x	-7.9	3.6	x	-9.4
O=C(COC(=O)c1ccccc1OC(F)F)Nc1ccc2[nH]c(=O)[nH]c2c1	-0.8	26.5	40.4*	-2.8	0.0	-9.7
CC(C)c1cc(=O)[nH]c(N2CCN(Cc3ccc4c(c3)OCO4)CC2)n1	-0.6	-2.4	0.1	-2.7	1.0	0.3
